# Laboratory results from PubChem BioAssay AID504382 (The Scripps Research Institute Molecular Screening Center, 2011).
# Hit rate of the full screen: of about 2,500 compounds, about 460 (18%) were called active. Not all results are given here. Unmarked numbers belong to inactive results.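 How the source made its calls: active means mean activation above a cutoff of low control average plus 3 SD from the earlier screen (cut at about 12% in these data); inactive means the rest.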
# Assay: IANBD-channel fluorescence artefacts in buffer – biochemical, artefact control for cardiac RTF calcium sensitizer project, confirmation (AID 504382)
# Settings: IANBD fluorescence interference counterscreen, EC20 Ca2+, at 7.2 µM, stronger effect = higher value, scaled: EC20 calcium 0, EC100 calcium 100
# Procedure, shortened: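 timing = compound incubation 15 min at 25 °C before fluorescence reading | technique = fluorescence at 480 nm excitation, 540 nm emission | evaluation = interference relative to controls | replication = triplicate wells per compound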
row,SMILES,fluorescence artifact activation
1,CCOc1cc(N2CCOCC2)c(OCC)cc1NC(=O)CCS(=O)(=O)c1ccc(Cl)cc1,9.02%
2,CC(C)CNC(=S)NC(=O)c1ccccc1Cl,32.2% (active)
3,CCOc1ccccc1N(CC(=O)Nc1ccc(OC)c(OC)c1)S(=O)(=O)c1ccccc1,0.04%
4,COc1ccc(N2CC(C(=O)Nc3nc(-c4ccccc4)c(C(C)=O)s3)CC2=O)c(OC)c1 (configuration not stated),0.16%
5,Cn1nc([N+](=O)[O-])c(C(C#N)c2ccccn2)c(Cl)c1=O (configuration not stated),-0.03%
6,COC(=O)C1(C)NC(c2ccc(C)cc2)C2C(=O)N(c3ccc(F)cc3)C(=O)C21 (configuration not stated),3.94%
7,COc1ccccc1C(=O)NNC(=O)CCCN1C(=O)/C(=C/c2cccs2)SC1=S,-0.02%
8,CCCn1c(=O)c(C(=O)NNC(=O)c2ccccc2[N+](=O)[O-])c(O)c2ccccc21,5.02%
9,COC(=O)c1ccc(CSc2nnc(NCc3ccccc3)s2)o1,4.53%
10,CC(C)(C)c1cc(NCc2ccccn2)n2ncc(-c3ccc(Cl)cc3)c2n1,0.93%
11,COc1ccc(/C=N/NC(=O)Cn2c(Cc3ccc(OC)c(OC)c3)nc3ccccc32)cc1,1.63%
12,O=C(c1ccccc1)[C@@H]1[C@@H]2C(=O)N(c3ccc(F)cc3)C(=O)[C@@H]2C2CCCN21 (some centres not stated),1.82%
13,C/C(=N/NC(=O)c1cc(C)[nH]n1)c1ccco1,0.79%
14,CSCCC(NC(=O)c1ccc(Cl)cc1)C(=O)OCC(=O)c1ccc[nH]1 (configuration not stated),0.05%
15,Cc1ccccc1NS(=O)(=O)c1ccc(OCC(=O)N2CCCCC2)cc1,-0.04%
16,CN1CC=C2C(C#N)=C(N)C(C#N)(C#N)C(c3ccsc3)C2C1 (configuration not stated),0.22%
17,Cc1ccc(NS(=O)(=O)c2ccc(C(=O)N3CCN(c4ncccn4)CC3)cc2)cc1,0.15%
18,CC(=O)c1cccc(NC(=S)NC2CCCCC2)c1,0.08%
19,COc1cc(OC)c(OC)cc1/C=C1/Cc2ccccc2C1=O,-0.02%
20,CCOC(=O)COc1c(Cl)cc(C2NC(=S)NC(c3ccccc3)=C2C(C)=O)cc1OC (configuration not stated),6.87%
21,CCOP(=O)(OCC)/C(=N/OC(=O)c1ccc(OC)cc1)C(N)=O,0.15%
22,Oc1cccc(Nc2nc(O)c(/C=C3\C=Nc4ccccc43)s2)c1,43% (active)
23,CCN1C(=S)N[C@@H](CCc2ccccc2)[C@H](C(=O)OC)[C@H]1C,20.1% (active)
24,Cc1ccc(CNC(=O)CCS(=O)(=O)c2cc3c(cc2C)NC(=O)CO3)cc1,0.29%
25,O=C1/C(=C/c2ccc(Br)cc2)Oc2cc(O)ccc21,17.9% (active)

row,SMILES,fluorescence artifact activation
1,COc1ccc(N=C2NC(=O)S/C2=C\c2ccc(N(C)C)cc2)cc1,9.11%
2,C[C@@H](NC(=O)c1ncn(C)c1C(=O)N[C@H](C)c1ccccc1)c1ccccc1,0%
3,Cc1cc(C(=O)O)ccc1-c1ccc(/C=C2\SC(=O)N(CC(=O)Nc3ccc4c(c3)OCO4)C2=O)o1,0.42%
4,CCOC(=O)C1CCCN(C(=O)c2cccc(S(=O)(=O)N3CC(C)OC(C)C3)c2)C1 (configuration not stated),0.05%
5,O=C(COc1ccc(Cl)cc1[N+](=O)[O-])N1CCCCC1,18.1% (active)
6,CC1CCN(S(=O)(=O)c2ccc(N=NC3=C(O)CC(C)(C)CC3=O)cc2)CC1,1.03%
7,COC(=O)C1=C(CSc2nc3c(cc2C#N)CN(C)CC3)OC(N)=C(C#N)C1c1ccc(F)cc1 (configuration not stated),-0.02%
8,Brc1ccc(-c2cnnc(N3CCCC3)n2)cc1,66.5% (active)
9,N#C/C(=C\c1ccc(N2CCCCC2)o1)C(=O)Nc1cccc(Br)c1,1.73%
10,O=C(N/N=C/c1cc(Cl)cc(Cl)c1O)c1ccncc1,2.37%
11,COc1ccc(/C=N/N=C2/CC(C)(C)Cc3n[nH]c(=O)cc32)cc1,357% (active)
12,Cc1cccn2c(=O)c3cc(C#N)c(=NC(=O)c4cccs4)n(CCCOC(C)C)c3nc12,-0.06%
13,CCCC1C(c2ccccc2)C(C#N)(C#N)C2(C#N)CC1(N)NC2=O (configuration not stated),0.01%
14,COc1cc(NC(=O)CSc2ccccc2)c(C(=O)O)cc1OC,3.35%
15,O=C(CC1CCCC1)N1CCN(S(=O)(=O)c2ccccc2)CC1,0.13%
16,CC1CCN(c2ccc3c(c2)S(=O)(=O)c2cccc(C(=O)NCc4cccc(F)c4)c2C3=O)CC1,0.09%
17,CC1=Nc2ccccc2/C1=C/c1nc(-c2ccc(C)s2)oc1O,0.4%
18,Cc1cc(S(=O)(=O)Cc2noc(-c3c(C)noc3C)n2)c(C)cc1Cl,-0.02%
19,CC(C)(C)c1ccc(C(=O)NC(=S)Nc2ccc(N3CCOCC3)cc2)cc1,0.09%
20,Cc1cc2nc(C3CCCN(C(=O)NCc4ccccc4)C3)[nH]c2cc1C (configuration not stated),8.15%
21,COc1ccc(-[n+]2c(C)cc(/C=C3\Sc4ccccc4N3C)cc2C)cc1,50.7% (active)
22,CCN(CC)c1ccc(/C=C(/C#N)c2nc3ccccc3[nH]2)c(OC(C)C)c1,41.8% (active)
23,CC1=CC(=C(C#N)c2nc3ccccc3s2)C=C(C)N1c1ccc(F)cc1,11.2%
24,O=C1CC(c2cccc(Oc3ccccc3)c2)NC(=O)N1 (configuration not stated),0.02%
25,CC(=O)Nc1sc(/C(C#N)=C/c2ccc(Cl)c(Cl)c2)nc1-c1ccc(C)cc1,-0.03%

row,SMILES,fluorescence artifact activation
1,CC1CC(C)CN(CCOCCSc2ccccc2)C1 (configuration not stated),28.4% (active)
2,COc1cccc(OC)c1C(=O)NNC(=O)c1ccccc1-n1cccc1,-0.01%
3,O=C(COC(=O)c1cc(-c2cccc3ccccc23)nc2ccccc12)NC1CCS(=O)(=O)C1 (configuration not stated),0.37%
4,O=C(Nc1ccc(S(=O)(=O)Nc2ncccn2)cc1)C1CC(=O)N(c2ccccc2)C1 (configuration not stated),-0.09%
5,CN(C)c1ccc(/C=C/C(=O)c2ccccc2O)cc1,0%
6,O=C(Cc1ccccc1)Nc1cccc(-c2nc3ncccc3o2)c1,0.02%
7,CC(C(=O)NNS(=O)(=O)c1cccc(C(F)(F)F)c1)n1nnc(N2CCOCC2)n1 (configuration not stated),0.4%
8,C/C(=N/NC(=O)Nc1ccccc1)c1ccc(C)cc1,-0.02%
9,O=C(Cc1ccc(Cl)cc1)NNS(=O)(=O)c1ccc([N+](=O)[O-])cc1,83% (active)
10,Cc1ccc(C)c(OCCN2C(=O)NC3(CCc4ccccc4C3)C2=O)c1 (configuration not stated),0.24%
11,NC(=O)NC(Cc1ccccc1)C(=O)NCC1(N2CCCCC2)CCCCC1 (configuration not stated),7.54%
12,COC1C/C(=N\O)C2OC(c3ccccc3)OCC2O1 (configuration not stated),0.43%
13,CC(OC(=O)c1c2c(nc3ccccc13)/C(=C\c1ccc3c(c1)OCO3)CCC2)C(=O)Nc1ccc(S(N)(=O)=O)cc1 (configuration not stated),0.03%
14,C=CCNc1oc(COc2ccc(C)cc2)nc1C#N,3.74%
15,O=C(NC(=S)NCCN1CCOCC1)c1ccc(F)cc1,21.2% (active)
16,COc1ccc(C(=O)c2sc3nc(C)cc(-c4cccs4)c3c2N)cc1,6.39%
17,Cc1cccc(NC(=O)CN2C(=O)N/C(=C/c3ccc(C)s3)C2=O)c1,0.09%
18,COc1cc(/C=C/c2sc3ccccc3[n+]2CCCS(=O)(=O)[O-])ccc1O,1.3%
19,Nc1ccc2nc(-c3ccccc3)cnc2c1,26.1% (active)
20,NC(=O)NNC1=Nc2cccc3cccc1c23,1.01%
21,CC(C)CC[n+]1ccccc1/C=C/c1ccc(N(C)C)cc1,-0.07%
22,Cc1cc2nc3c(=O)n(CCc4ccccc4)c(=O)[nH]c3nc2cc1N,0.7%
23,CS(=O)(=O)N(CC(=O)NCCSCc1ccccc1)c1ccccc1,0.13%
24,CCCOc1cc(N(CC)CC)ccc1/C=C(/C#N)c1nc2ccc(C)cc2[nH]1,12.4% (active)
25,O=C(CSCc1c(F)cccc1Cl)Nc1ccccc1C(=O)N1CCOCC1,2.06%

row,SMILES,fluorescence artifact activation
1,CN1CCC/C1=C/C=C1\SC(=S)NC1=O,0.02%
2,O=C(COc1ccccc1Cl)N1CCN(c2ccccn2)CC1,0.24%
3,COc1ccc(/C=c2\s/c(=C/C(=O)c3ccc(C)cc3)[nH]c2=O)cc1OC,0.04%
4,Cc1ccc(NC(=S)Nc2ccc3nc(-c4ccccn4)c(-c4ccccn4)nc3c2)cc1C,0%
5,O=C(NCCN1CCOCC1)c1ccccc1N1C(=O)[C@@H]2Cc3c([nH]c4ccccc34)C(c3ccc(F)cc3)N2C1=O (some centres not stated),0.13%
6,Cc1cccc(C)c1NC(=O)CN(C1CCCCC1)S(C)(=O)=O,0.02%
7,CC(=O)Nc1ccccc1C(=O)C(=O)Nc1ccc(F)c(Cl)c1,0.02%
8,CCOC(=O)/C(=C\c1ccc(N2CCC(c3ccccc3)=N2)cc1)C(C)=O,-0.05%
9,CC(C)(C)NC(=O)[C@@H]1CN(Cc2cccnc2)CCN1C[C@@H](O)C[C@@H](Cc1ccccc1)C(=O)N[C@H]1c2ccccc2C[C@H]1O,54.1% (active)
10,O=C(Nc1ccc2c(c1)OCCO2)c1cccc(Cl)c1Cl,13.6% (active)
11,NC(=O)C1(NC(=O)[C@@H]2CC3(CC(c4cccc(NC(=O)[C@@H]5CCC(=O)N5)c4)=NO3)CN2C(=O)c2ccccc2)CC1 (some centres not stated),0.3%
12,Cn1cccc1/C=C1\SC(=S)N(NC(=O)c2ccccc2)C1=O,18.2% (active)
13,COc1cc(/C=C2\CC/C(=C\c3ccc(OCCO)c(OC)c3)C2=O)ccc1OCCO,0.12%
14,CCCS(=O)(=O)N1CCC(C(=O)NCCCN2CCC(Cc3ccccc3)CC2)CC1,0.05%
15,CC(C)(CO)NCC#Cc1ccccc1,-0.01%
16,Cc1c(C(=O)NC2CC2)oc2ccccc12,0.04%
17,CCOc1ccc(NC(=O)/C(C#N)=C/c2ccc(N3CCCC3)c(C)c2)cc1,0.06%
18,CCN(CC)c1ccc2c(c1)OC(N)=C(C#N)C2c1cccnc1 (configuration not stated),2.43%
19,CCOC(=O)CCc1c(C)nc(-n2[nH]c(C)c(CCO)c2=O)[nH]c1=O,0.03%
20,CCC(=O)N(C)CCc1cc2c(c(OC)c1/C=N/NC(=O)c1ccc(Br)cc1)OCO2,0.24%
21,COc1cc(/C=C2\SC(=Nc3ccccc3)NC2=O)cc(Cl)c1O,0.21%
22,CC(C)OC(=O)CC(=O)CSc1nc(-c2ccc(F)cc2)cc(-c2ccccc2)c1C#N,17.5% (active)
